Results on seven substances are retold here after PMC10546156 (Journal for Immunotherapy of Cancer, 2023).

The test deals with HLA-typed donor PBMC, CD8 T cells. The test can be described thus: Immunogenicity assessment: tetramer/dextramer staining of donor T cells. The format is cell-based, human. Conditions: two C*07:01 healthy donor buffy coats, prior to or after sequential dextramer enrichment. In a few lines: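 Dextramers were assembled from UV-exchange MHC monomers. 1–3×10^8 PBMC were treated with 50 nM dasatinib plus FcR block (30 min, 37°C), then with 10 µg/mL dextramer pool (1 h, 4°C), and bead-enriched sequentially over two columns. Enriched cells were either surface-stained for flow cytometry with the whole sample acquired, or expanded 10–14 days (irradiated allogeneic feeders, anti-CD3/28, IL-2 300 IU/mL, IL-7/IL-15 5 ng/mL) before re-enrichment.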
Take _KRAS(ph)FAKSV_ [pWNK]: the “C*07:01 PP-CTL responses by dextramer pool” value (shortened to “C*07:01 PP-CTL responses”) is “could not detect responses”.
Consider _KRAS(ph)GQAFEL_ [pSTMN], for which the “C*07:01 PP-CTL responses” value was “could not detect responses”.
_RRYS(ph)DPPTY_ [pMYO9B]: the “C*07:01 PP-CTL responses” value is listed as “could not detect responses”.
To _FRRS(ph)PTKSSL_ [pRBM14] belongs “could not detect responses”; to _RRFS(ph)GTAVY_ [pZNF518A], “could not detect responses”.
For _RRPS(ph)LLSEF_ [pNCOR], the “C*07:01 PP-CTL responses” value is on record as “could not detect responses”.
Under _HRYS(ph)TPHAF_ [pRAF1] stands “could not detect responses”.
